Assay outcomes as filed in PubChem BioAssay.
Shown are actives, neighbours in structure and some others; about 3.7% of the full set was active somewhere.
hERG rescue = hERG rescue from dofetilide block, primary screen, cell-based, CHO-hERG, FluxOR thallium flux, dofetilide IC70; Voltage-gated inwardly rectifying potassium channel KCNH2 (Homo sapiens), Q12809; dofetilide IC70 present; activation (rescue from dofetilide block), less the hit threshold, % at 10 µM; 310,000 tested, 0.51% active;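 active means activation above the mean of controls blocked by dofetilide plus 5 SD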;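 further: thallium influx through hERG after potassium depolarization seen as dye fluorescence rise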
Target sequence (Q12809 whole entry, looked up): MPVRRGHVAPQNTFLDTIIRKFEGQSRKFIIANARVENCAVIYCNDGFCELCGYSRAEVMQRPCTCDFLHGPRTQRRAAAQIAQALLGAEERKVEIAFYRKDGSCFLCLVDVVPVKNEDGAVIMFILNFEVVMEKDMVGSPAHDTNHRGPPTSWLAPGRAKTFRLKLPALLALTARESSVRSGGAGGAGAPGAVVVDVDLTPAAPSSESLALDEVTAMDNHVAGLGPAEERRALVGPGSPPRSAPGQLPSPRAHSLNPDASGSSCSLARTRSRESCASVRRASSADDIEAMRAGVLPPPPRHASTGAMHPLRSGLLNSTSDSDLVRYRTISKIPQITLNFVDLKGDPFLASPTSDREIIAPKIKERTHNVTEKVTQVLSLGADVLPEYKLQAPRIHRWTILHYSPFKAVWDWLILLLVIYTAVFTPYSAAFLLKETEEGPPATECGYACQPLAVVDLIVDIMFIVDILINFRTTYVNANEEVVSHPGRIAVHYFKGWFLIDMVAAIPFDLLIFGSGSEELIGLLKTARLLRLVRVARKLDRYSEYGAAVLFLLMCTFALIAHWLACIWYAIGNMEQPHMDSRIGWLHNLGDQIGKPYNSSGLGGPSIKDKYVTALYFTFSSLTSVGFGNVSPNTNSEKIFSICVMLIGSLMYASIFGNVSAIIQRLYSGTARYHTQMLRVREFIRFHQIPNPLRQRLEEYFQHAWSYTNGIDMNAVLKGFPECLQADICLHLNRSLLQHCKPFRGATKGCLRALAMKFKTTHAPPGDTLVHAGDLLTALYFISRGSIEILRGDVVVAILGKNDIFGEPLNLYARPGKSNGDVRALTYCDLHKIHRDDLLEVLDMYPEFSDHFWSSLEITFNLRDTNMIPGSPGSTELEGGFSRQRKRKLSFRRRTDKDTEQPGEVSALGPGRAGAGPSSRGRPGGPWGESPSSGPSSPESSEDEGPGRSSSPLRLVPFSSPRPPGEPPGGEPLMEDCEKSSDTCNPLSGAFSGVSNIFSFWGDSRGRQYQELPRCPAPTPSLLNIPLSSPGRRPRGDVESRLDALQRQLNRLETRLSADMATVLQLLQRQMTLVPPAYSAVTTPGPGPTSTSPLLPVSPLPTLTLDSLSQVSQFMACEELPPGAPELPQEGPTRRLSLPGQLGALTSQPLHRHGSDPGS
KCNK9 block = KCNK9 potassium channel inhibitors, primary screen, HEK293 cells, thallium flux. Potassium channel subfamily K member 9 (Homo sapiens), Q9NPC2. B-score at 10 µM. 310,000 tested, 1.2% active. FluxOR thallium flux fluorescence; hits give low values;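 active means ratio B-score over 3 SD below the library mean, with starting fluorescence within 5 SD of its mean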;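 further: negative B-score means less thallium flux so channel inhibition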
KCNK3 inh = human KCNK3 channel inhibitors, primary screen, CHO cells, FluxOR thallium flux, B-score; FluxOR fluorescence; hits give low values; B-score at 10 µM; 340,000 tested, 0.84% active; AID 602410, 2012;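 active means B-score under library mean minus 4 SD, starting fluorescence ratio at most library mean plus 5 SD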;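 further: more negative B-score means stronger inhibition of thallium flux through KCNK3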
KCNQ1 inh = inhibitors of human KCNQ1 channel, primary screen, cell-based, thallium flux, high-throughput | 310,000 tested, 1.3% active | B-score at 10 µM | Potassium voltage-gated channel subfamily KQT member 1 (Homo sapiens), P51787 | CHO-K1 KCNQ1, FluxOR thallium flux fluorescence; hits give high values | AID 2642, 2010;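 active means compounds whose thallium flux B-score, printed positive for inhibition, exceeds three library SD while starting fluorescence stays within three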;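 further: channel opened by potassium depolarization with thallium stimulus after 20 min compound exposure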
KCNQ1 act = potentiators or activators of KCNQ1 channel, primary screen, cell-based, thallium flux, high-throughput. CHO-K1 KCNQ1, thallium flux FluxOR fluorescence; hits give high values. B-score at 10 µM. 310,000 tested, 0.35% active. AID 2648, 2010;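 active means fluorescence ratio B-score, a plate-corrected score, at least three library SD, with initial intensity B-score within 5 SD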
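Assay system: CHO-K1 cells stably expressing KCNQ1; Medium: assay buffer with matched DMSO; Also added: K+/Tl+ depolarizing stimulus; Dosing: single dose; Timing: dye 90 min, compound 20 min, room temperature; Measured by: kinetic FluxOR thallium fluorescence, 10-s 1-Hz baseline, 110-s post-stimulus read; Read-out: peak-minus-minimum fluorescence over initial fluorescence, negative-control normalized, B-scored.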
Kir21 block = inhibitors of mouse Kir2.1 inward-rectifier potassium channel; HEK293-Kir2.1, FluxOR thallium flux fluorescence; hits give low values; AID 1672, 2009; Inward rectifier potassium channel 2 (Mus musculus), P35561; B-score at 10 µM; 310,000 tested, 0.85% active;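 active means fluorescence ratio B-score at or below minus 3 SD of library scores, with starting-brightness B-score within 2 SD, cut at about -4.2 in these data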;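 further: channel flux triggered by added potassium and thallium sulfate stimulus; B-score of peak minus minimum fluorescence over baseline after thallium stimulus; more negative B-score means stronger Kir2.1 block with less thallium influx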
Numbers without * were called inactive; i = inactive; . = not tested or not shown.

SMILES | hERG rescue | KCNK9 block | KCNK3 inh | KCNQ1 inh | KCNQ1 act | Kir21 block
COCCCn1c(=O)c2ccccc2n(Cc2ccc(C)cc2)c1=O | -9.2 | -7.74* | i | i | i | -0.82
CN1/C(=C\C(=S)Nc2ccccc2)C(C)(C)c2ccccc21 | -4.1 | -6.9* | i | i | i | -1.89
Cc1ccc(Cn2c(O)c(N=NC(=S)Nc3ccccc3F)c3cc(S(=O)(=O)N4CCOCC4)ccc32)cc1 | 5.7* | i | i | i | i | -0.33
Cc1ccc(C(C)NC(=S)NC2CCCCC2)cc1C (centres undefined) | 6.2* | i | i | i | i | -5.3*
COc1ccc(NC2CCCN(C(=O)c3ccc(C(C)=O)cc3)C2)cc1 (centres undefined) | -10.6 | i | i | i | i | 1.46
O=C(Cc1ccccc1)NNc1c2ccccc2nc2ccccc12 | -10.0 | i | i | i | i | -0.66
CC1Cc2ccccc2N1C(=S)NC(=O)c1cccc(Br)c1 (centres undefined) | 80.2* | i | i | i | 92* | -0.9
COc1ccc(-c2cc(C(F)(F)F)n3ncc(C(=O)Nc4c(C)n(C)n(-c5ccccc5)c4=O)c3n2)cc1 | -9.0 | i | . | i | i | 0.03
O=C(CN1CCN(C(=O)CCC(=O)N2CCC(c3ccccc3)=N2)CC1)Nc1ccc(F)cc1 | . | . | i | . | . | .
Oc1cccc2c(NC(=S)Nc3ccc(SC(F)F)cc3)cccc12 | -10.7 | i | i | 11* | i | 0.3
CCC(c1nnnn1C(C)(C)C)N(Cc1cccs1)Cc1cc2cc(C)c(C)cc2n2nnnc12 (centres undefined) | -1.6 | -14.2* | . | i | i | -0.61
CCCCC(=O)Oc1ccccc1C1SCc2cc(C)c(C)cc2CS1 | -8.9 | i | i | i | i | -0.14
C=C(C)CNC(=S)NN=C1c2ccccc2-c2ccccc21 | 22.0* | i | i | i | i | -0.75
Cc1ccc(C(C)C)c(OCCNCc2ccccc2)c1 | -10.6 | i | i | i | i | -8.84*
CC(=O)Nc1ccc(SCC(=O)c2cc(C)n(Cc3cccs3)c2C)cc1 | -3.9 | i | i | i | i | 1.28
Cc1c(NC(=S)NC(=O)c2ccccc2Cl)c(=O)n(-c2ccccc2)n1C | -2.9 | i | i | i | i | -0.11
CN(C)C(=O)CCc1ccc2c3c([nH]c2c1)[C@]1(CCc2ccccc2)[C@@H](C(=O)N2CCCCC2)C[C@H](CC(=O)NCCCn2ccnc2)C(=O)N1CC3 | . | . | i | . | . | .
COCCn1c(C)cc(/C=C(\C#N)C(=O)OCC(=O)N(C)c2c(N)n(Cc3ccccc3)c(=O)[nH]c2=O)c1C | -12.0 | i | i | i | i | 1.28
Cc1ccc(S(=O)(=O)Nc2ccc(O)c3cccnc23)cc1 | -10.2 | i | i | i | i | -4.53*
COc1ccc(S(=O)(=O)N(C)C)cc1NC(=O)CN1C(=O)NC2(CCCC2)C1=O | -5.6 | i | i | i | i | 0.47
Cc1oc2ccc(O)cc2c1C(=O)c1ccc(F)cc1 | -9.0 | i | i | i | i | -0.24
COc1ccc2c(c1)N(S(=O)(=O)c1ccccc1)CCC2=O | -4.2 | i | i | i | i | -6.51*
Cc1nn(C)c(C(=O)NC(=S)Nc2ccccc2Br)c1Cl | 16.9* | i | i | i | 22* | -0.23
CCC1(O)CCCC2C3CCC4CC(=O)CCC4(C)C3C(=O)CC21C (centres undefined) | . | . | i | . | . | .
Cc1ccccc1NCC(=O)Nc1cc(S(=O)(=O)N2CCCCC2)ccc1C | . | . | i | . | . | .
SMILES | hERG rescue | KCNK9 block | KCNK3 inh | KCNQ1 inh | KCNQ1 act | Kir21 block
CC1=NNC(=O)c2ccccc2O1 | -0.8 | i | i | i | i | -0.04
O=C(Cn1nnc(-c2ccc(CN3CCOCC3)cc2)n1)N(c1ccccc1)c1ccccc1 | -12.8 | i | i | i | i | -0.87
Cc1cc(C(=O)N2CCN(C(c3ccccc3)c3ccccc3)CC2)on1 | -10.6 | i | i | i | i | 0.17
COc1ccc(/C=C2\SC(=O)N(CC(=O)Nc3ccccc3O)C2=O)cc1OC | -9.2 | i | i | i | i | -0.09
COc1ccc(C(=O)NNC(=O)Cc2nc3nc(C)cc(C)n3n2)cc1 | -8.5 | i | i | i | i | 2.32
COc1cc(CNC2CCCC2)cc(Cl)c1OCc1ccccc1Cl | -27.1 | i | i | i | i | -9.32*
O=C(Cc1ccc(Br)cc1)N1CCN(c2ccccc2)CC1 | -10.3 | i | i | i | i | 1.11
COc1ccccc1NC(=O)Nc1ccc(-n2ccc(C(F)(F)F)n2)cc1 | -7.4 | -7.79* | i | i | i | -0.01
CC1CCN(C(=O)/C(=C/c2ccccc2Cl)c2ccccc2)CC1 | -12.2 | -6.72* | i | i | i | -0.64
Cc1ccc(C)c(NC(=O)c2ccccc2NS(=O)(=O)c2cc([N+](=O)[O-])ccc2C)c1 | -6.5 | i | i | i | i | -0.97
COc1cc2c(cc1OC)C1=CC(=O)C(=O)N1C(C)(C)C2 | -10.7 | i | i | 12* | i | -0.77
COc1ccccc1N=Cc1c(C)[nH]n(-c2ccc(C)cc2C)c1=O | -20.6 | i | i | i | i | -0.59
Cc1ccc(C(=O)NC(=S)N(C)C2CCCCC2)cc1Br | 1.8 | i | i | i | 16* | -0.29
CC1=CC(C)(C)N2C(=O)C3(C(C#N)=C(N)Oc4cc(O)ccc43)c3cccc1c32 (centres undefined) | -15.9 | i | i | 6* | i | 0.95
CCNc1nnc(SCC(=O)NC2CCCCCC2)s1 | . | . | i | . | . | .
CC1Cc2ccccc2N1C(=S)NC(=O)c1ccc(Cl)cc1Cl (centres undefined) | 31.7* | i | i | i | 24* | 1.15
CCOC(=O)c1sc2nc(CSc3ccccc3)nc(N3CCC(C(N)=O)CC3)c2c1C | 10.3* | i | i | i | i | -0.1
